Assay results published in ChEMBL document CHEMBL1138195, “Highly chiral muscarinic ligands: the discovery of (2S,2'R,3'S,5'R)-1-methyl-2-(2-methyl-1,3-oxathiolan-5-yl)pyrrolidine 3-sulfoxide methyl iodide, a potent, functionally selective, M2 partial agonist” (J Med Chem, 2006).

Assays:
[1] = target: Muscarinic acetylcholine receptor M3 (Homo sapiens, UniProt P20309); assay: Binding affinity to cloned human muscarinic M3 receptor expressed in CHO cells; format: cell-based; conditions: for Log Ki: cho
Chain of Muscarinic acetylcholine receptor M3 (P20309 whole entry): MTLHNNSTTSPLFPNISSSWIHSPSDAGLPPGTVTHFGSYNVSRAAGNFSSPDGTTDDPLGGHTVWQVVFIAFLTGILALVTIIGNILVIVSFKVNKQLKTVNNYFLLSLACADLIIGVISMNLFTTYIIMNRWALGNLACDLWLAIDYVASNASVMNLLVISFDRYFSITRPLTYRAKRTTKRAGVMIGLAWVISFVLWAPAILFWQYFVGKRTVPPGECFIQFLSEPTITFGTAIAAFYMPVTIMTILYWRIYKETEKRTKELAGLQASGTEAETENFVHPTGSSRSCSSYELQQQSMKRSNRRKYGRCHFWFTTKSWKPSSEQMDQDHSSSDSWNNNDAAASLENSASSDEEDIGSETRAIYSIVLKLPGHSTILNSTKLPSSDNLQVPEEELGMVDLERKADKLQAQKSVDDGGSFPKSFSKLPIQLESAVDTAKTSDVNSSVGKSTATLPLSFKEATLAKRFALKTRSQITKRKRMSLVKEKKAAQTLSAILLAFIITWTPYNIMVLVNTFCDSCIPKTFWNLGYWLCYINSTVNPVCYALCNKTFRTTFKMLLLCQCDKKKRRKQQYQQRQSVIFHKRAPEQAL

[2] = target: T1, Muscarinic acetylcholine receptor M4 (Homo sapiens, UniProt P08173); assay: Binding affinity to cloned human muscarinic M4 receptor expressed in CHO cells; format: cell-based; conditions: for Log Ki: cho
T1 sequence (P08173 whole entry): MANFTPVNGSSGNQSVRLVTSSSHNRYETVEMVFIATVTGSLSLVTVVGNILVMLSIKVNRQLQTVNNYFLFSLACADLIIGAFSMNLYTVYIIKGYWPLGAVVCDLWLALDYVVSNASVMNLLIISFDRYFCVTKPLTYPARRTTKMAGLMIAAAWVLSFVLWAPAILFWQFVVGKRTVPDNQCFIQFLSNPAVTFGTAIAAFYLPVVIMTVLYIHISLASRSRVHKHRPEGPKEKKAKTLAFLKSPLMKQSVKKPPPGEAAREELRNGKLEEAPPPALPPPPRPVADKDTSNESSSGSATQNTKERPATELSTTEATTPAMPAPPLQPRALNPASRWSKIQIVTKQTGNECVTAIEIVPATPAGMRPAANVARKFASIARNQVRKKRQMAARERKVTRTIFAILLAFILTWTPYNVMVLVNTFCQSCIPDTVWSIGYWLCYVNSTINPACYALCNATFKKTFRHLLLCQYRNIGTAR
Procedure, shortened: (§1)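 Membranes from CHO cells stably expressing human hm2, hm4 or hm5 receptors, at 70, 50 and 25 µg/mL protein respectively. 0.2 nM [3H]NMS displaced by unlabelled ligand for 120 min at room temperature, in 25 mM sodium phosphate with 5 mM MgCl2, pH 7.4. Rapid filtration, then scintillation counting. Mean of at least three experiments.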

[3] = target: T2, Muscarinic acetylcholine receptor M1 (Homo sapiens, UniProt P11229); assay: Binding affinity to cloned human muscarinic M1 receptor expressed in CHO cells; format: cell-based; conditions: for Log Ki: cho
T2 sequence (P11229 whole entry): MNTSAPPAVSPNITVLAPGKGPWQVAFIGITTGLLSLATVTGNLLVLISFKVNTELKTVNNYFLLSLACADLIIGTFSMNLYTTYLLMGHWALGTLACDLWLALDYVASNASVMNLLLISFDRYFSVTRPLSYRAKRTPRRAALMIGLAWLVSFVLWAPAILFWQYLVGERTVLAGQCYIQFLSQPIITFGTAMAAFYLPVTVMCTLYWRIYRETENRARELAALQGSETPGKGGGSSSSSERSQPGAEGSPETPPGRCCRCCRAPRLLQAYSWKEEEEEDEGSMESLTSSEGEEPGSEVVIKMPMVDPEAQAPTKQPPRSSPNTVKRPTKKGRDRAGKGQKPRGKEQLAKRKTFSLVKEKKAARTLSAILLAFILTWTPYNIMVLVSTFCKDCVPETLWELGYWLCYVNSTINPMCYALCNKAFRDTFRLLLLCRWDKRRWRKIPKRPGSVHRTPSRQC

[4] = target: T3, Muscarinic acetylcholine receptor M2 (Homo sapiens, UniProt P08172); assay: Binding affinity to cloned human muscarinic M2 receptor expressed in CHO cells; format: cell-based; procedure, shortened: as §1
T3 sequence (P08172 whole entry): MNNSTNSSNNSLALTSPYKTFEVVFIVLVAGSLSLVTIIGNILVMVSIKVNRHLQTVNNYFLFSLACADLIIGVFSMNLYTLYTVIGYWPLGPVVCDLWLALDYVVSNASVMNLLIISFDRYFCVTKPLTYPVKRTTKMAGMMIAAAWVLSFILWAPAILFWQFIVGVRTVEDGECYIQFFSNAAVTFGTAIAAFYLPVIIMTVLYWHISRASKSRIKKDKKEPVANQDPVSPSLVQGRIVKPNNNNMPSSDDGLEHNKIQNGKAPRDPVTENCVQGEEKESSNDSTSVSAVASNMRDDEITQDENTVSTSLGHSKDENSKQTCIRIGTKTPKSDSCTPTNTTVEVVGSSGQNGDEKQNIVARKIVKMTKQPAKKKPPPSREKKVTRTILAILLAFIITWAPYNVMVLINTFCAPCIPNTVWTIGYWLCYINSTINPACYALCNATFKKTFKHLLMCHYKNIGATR

[5] = target: T4, Muscarinic acetylcholine receptor M5 (Homo sapiens, UniProt P08912); assay: Binding affinity to cloned human muscarinic M5 receptor expressed in CHO cells; format: cell-based; procedure, shortened: as §1
T4 sequence (P08912 whole entry): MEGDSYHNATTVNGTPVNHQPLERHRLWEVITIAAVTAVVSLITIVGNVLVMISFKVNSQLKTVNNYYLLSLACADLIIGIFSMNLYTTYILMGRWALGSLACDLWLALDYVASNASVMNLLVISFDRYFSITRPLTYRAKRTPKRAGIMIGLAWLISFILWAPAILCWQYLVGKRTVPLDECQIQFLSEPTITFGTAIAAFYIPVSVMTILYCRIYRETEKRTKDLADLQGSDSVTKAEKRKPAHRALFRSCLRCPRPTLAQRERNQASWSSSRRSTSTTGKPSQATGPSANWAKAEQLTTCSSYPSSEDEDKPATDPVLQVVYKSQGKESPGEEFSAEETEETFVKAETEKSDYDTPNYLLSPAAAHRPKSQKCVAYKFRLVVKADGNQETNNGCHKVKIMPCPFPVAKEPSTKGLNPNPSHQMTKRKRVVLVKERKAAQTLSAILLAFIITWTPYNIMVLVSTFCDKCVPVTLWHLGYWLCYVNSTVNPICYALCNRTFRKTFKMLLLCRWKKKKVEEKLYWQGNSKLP

[6] = target: Muscarinic acetylcholine receptor M3 (Cavia porcellus) (UniProt Q8VH26); assay: Antagonist affinity at muscarinic M3 receptor in guinea pig ileum; format: functional, tissue-based
Chain of Muscarinic acetylcholine receptor M3 (Cavia porcellus) (Q8VH26 1-587): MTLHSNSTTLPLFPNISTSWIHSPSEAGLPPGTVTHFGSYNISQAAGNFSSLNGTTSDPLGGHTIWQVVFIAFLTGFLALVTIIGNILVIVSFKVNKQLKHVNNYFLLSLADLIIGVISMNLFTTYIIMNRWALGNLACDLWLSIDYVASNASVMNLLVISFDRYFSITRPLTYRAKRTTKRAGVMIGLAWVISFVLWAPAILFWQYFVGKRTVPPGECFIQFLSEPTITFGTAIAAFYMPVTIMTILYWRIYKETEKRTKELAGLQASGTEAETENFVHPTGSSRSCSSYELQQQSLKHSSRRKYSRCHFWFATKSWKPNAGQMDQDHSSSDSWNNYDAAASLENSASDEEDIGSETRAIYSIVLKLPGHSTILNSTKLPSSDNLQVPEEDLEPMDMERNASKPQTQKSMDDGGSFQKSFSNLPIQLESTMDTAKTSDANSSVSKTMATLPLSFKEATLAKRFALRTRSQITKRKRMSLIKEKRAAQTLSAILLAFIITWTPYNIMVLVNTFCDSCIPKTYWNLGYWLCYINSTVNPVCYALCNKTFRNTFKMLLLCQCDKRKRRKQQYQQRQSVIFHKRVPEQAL
Procedure, shortened: (§2)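 Isolated guinea pig tissue contractions, measured against arecaidine propargyl ester control curves. Agonists: cumulative dose-response curve after a 30 min wash, responses as % of the control maximum. Antagonists: 60 min incubation, then a new agonist curve. Parallel time-control tissues were run. Values expressed as pD2 (-log ED50) with intrinsic activity, or as pKb (-log Kb).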

[7] = target: T5, Muscarinic acetylcholine receptor M1 (Homo sapiens) (UniProt P11229); assay: Antagonist affinity at muscarinic M1 receptor in rabbit vas deferens; format: functional, tissue-based; conditions: Oryctolagus cuniculus, target entry is the homologue from another species
T5 sequence (whole entry): T2 sequence (P11229 whole entry)
Procedure, shortened: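 Field-stimulated (0.1 ms, 2 Hz, 10-15 V), contractions recorded isometrically after 1 h equilibration. Cumulative dose-response curves against p-Cl-McN-A-343 reference. Antagonists incubated 60 min before the repeat curve. Reported as pD2 (-log ED50) with intrinsic activity, or as pKb.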

[8] = target: T6, Muscarinic acetylcholine receptor M2 (Homo sapiens) (UniProt P08172); assay: Antagonist affinity at muscarinic M2 receptor in guinea pig atrium; format: functional, tissue-based; conditions: Cavia porcellus; Cardiac atrium; target entry is the homologue from another species
T6 sequence (whole entry): T3 sequence (P08172 whole entry)
Procedure, shortened: (§3)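 Guinea pig left atria in PSS at 30 °C, paced by square-wave pulses (1 ms, 1 Hz, 5-10 V). Inotropic force recorded isometrically after 2 h equilibration, with cumulative dose-response curves to arecaidine propargyl ester as reference. Antagonists incubated 60 min after a 30 min wash, then the curve was repeated. Values given as pD2 with intrinsic activity, or as pKb.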

[9] = target: T7, Muscarinic acetylcholine receptor M4 (Homo sapiens) (UniProt P08173); assay: Antagonist affinity at muscarinic M4 receptor in guinea pig lung strips; format: functional; conditions: Cavia porcellus, target entry is the homologue from another species; procedure, shortened: as §2
T7 sequence (whole entry): T1 sequence (P08173 whole entry)

[10] = target: T6, Muscarinic acetylcholine receptor M2 (Homo sapiens); assay: Agonist potency at muscarinic M2 receptor in guinea pig atrium; format: functional, tissue-based; conditions: Cavia porcellus; Cardiac atrium; target entry is the homologue from another species; procedure, shortened: as §3
[11] = target: Muscarinic acetylcholine receptor M3 (Cavia porcellus) (UniProt Q8VH26); assay: Agonist potency at muscarinic M3 receptor in guinea pig ileum; format: functional, tissue-based; procedure, shortened: as §2

Structure (SMILES) | Ki [1] | Ki [2] | Ki [3] | Ki [4] | Ki [5] | Log Ki [1] | Log Ki [2] | Log Ki [3] | pKb [6] | pKb [7] | pKb [8] | pKb [9] | Activity [10] | Activity [11]
C[C@H]1O[C@@H]([C@H]2CCCN2C)C[S@+]1[O-] | > 100 µM | > 100 µM | > 100 µM | > 100 µM | > 100 µM | – | – | – | – | – | – | – | – | –
C[C@H]1O[C@@H]([C@@H]2CCC[N+]2(C)C)C[S@@+]1[O-].[I-] (stereo in doubt; (-)-8) | – | – | – | > 100 µM | > 100 µM | < -4 | < -4 | < -4 | – | – | – | – | – | –
C[C@H]1O[C@@H]([C@@H]2CCC[N+]2(C)C)C[S@@+]1[O-] (stereo in doubt; (-)-6) | – | – | – | – | – | – | – | – | < 5 | < 5 | < 5 | < 5 | 0 | 0
C[C@H]1O[C@@H]([C@@H]2CCC[N+]2(C)C)C[S@@+]1[O-].[I-] (stereo in doubt; (+)-7) | – | – | – | 81.3 µM | 57.5 µM | < -4 | < -4 | < -4 | – | – | – | – | – | –
C[C@@H]1O[C@H]([C@@H]2CCCN2C)C[S@@+]1[O-] | > 100 µM | > 100 µM | > 100 µM | > 100 µM | > 100 µM | – | – | – | < 5 | < 5 | < 5 | < 5 | 0 | 0
C[C@@H]1O[C@H]([C@H]2CCC[N+]2(C)C)C[S@+]1[O-] | > 100 µM | > 100 µM | > 100 µM | > 100 µM | > 100 µM | – | – | – | – | – | – | – | – | –
C[C@H]1O[C@@H]([C@@H]2CCCN2C)C[S@@+]1[O-] | > 100 µM | > 100 µM | > 100 µM | > 100 µM | > 100 µM | – | – | – | – | – | – | – | – | –
C[C@H]1O[C@@H]([C@@H]2CCC[N+]2(C)C)C[S@@+]1[O-] (stereo in doubt; (-)-8) | – | – | – | – | – | – | – | – | < 5 | < 5 | < 5 | < 5 | 0 | 0
C[C@H]1O[C@@H]([C@@H]2CCCN2C)C[S@+]1[O-] | > 100 µM | > 100 µM | > 100 µM | 87.1 µM | > 100 µM | – | – | – | < 5 | < 5 | < 5 | < 5 | 0 | 0
